From ChEMBL document CHEMBL3124836, “Pyrano-isoflavans from Glycyrrhiza uralensis with antibacterial activity against Streptococcus mutans and Porphyromonas gingivalis” (2014)
≈ marks a conversion by molar mass, not a printed value.

Tests used:
Assay type in all cases: functional
Streptococcus mutans [1] = test: Bactericidal activity against Streptococcus mutans ATCC 35668 after 3 days; conditions: ATCC 35668, 72 h
Method in brief: (§1)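 From microbroth wells without visible growth after 24 h, aliquots were spread on THB agar and incubated 3 days at 37 °C. MBC was the lowest concentration giving no colony formation. Three independent experiments.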

Porphyromonas gingivalis [2] = test: Bactericidal activity against Porphyromonas gingivalis ATCC 33277 after 3 days; conditions: ATCC 33277, 72 h; method in brief: as §1
Streptococcus mutans [3] = test: Antibacterial activity against Streptococcus mutans ATCC 35668 after 24 hrs by microbroth dilution assay; conditions: ATCC 35668, 24 h
Method in brief: (§2)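 EtOH stocks tested as a 2-fold series (200–0.78 μg/mL) mixed with an equal volume of overnight culture diluted to OD660 0.2. Medium was THB plus hemin 10 μg/mL and vitamin K 10 μg/mL. P. gingivalis was run anaerobically (N2/H2/CO2 80/10/10) and S. mutans aerobically. After 24 h at 37 °C growth was read visually; MIC was the lowest concentration without growth. Three independent experiments.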

Porphyromonas gingivalis [4] = test: Antibacterial activity against Porphyromonas gingivalis ATCC 33277 after 24 hrs by microbroth dilution assay; conditions: ATCC 33277, 24 h; method in brief: as §2

SMILES	MIC (Streptococcus mutans [3]) [µg/mL]	MIC (Porphyromonas gingivalis [4]) [µg/mL]	MBC (Streptococcus mutans [1]) [µg/mL]	MBC (Porphyromonas gingivalis [2]) [µg/mL]
CN(C)[C@@H]1C(O)=C(C(N)=O)C(=O)[C@@]2(O)C(O)=C3C(=O)c4c(O)cccc4[C@@](C)(O)[C@H]3C[C@@H]12 [TETRACYCLINE]		1.56 (≈ 3.51 µM)		12.5 (≈ 28.1 µM)
COc1c(CC=C(C)C)c(O)cc2c1C[C@H](c1ccc3c(c1O)C=CC(C)(C)O3)CO2	12.5 (≈ 29.6 µM)	12.5 (≈ 29.6 µM)	12.5 (≈ 29.6 µM)	12.5 (≈ 29.6 µM)
COc1c(CC=C(C)C)c(O)cc2c1C[C@H](c1ccc(O)c(CC=C(C)C)c1O)CO2 [LICORICIDIN]	12.5 (≈ 29.4 µM)	3.12 (≈ 7.36 µM)	25 (≈ 58.9 µM)	3.12 (≈ 7.36 µM)
COc1c(CC=C(C)C)c(O)cc2c1C[C@H](C1=CC(=O)C(O)=C(CC=C(C)C)C1=O)CO2	> 200	25 (≈ 57 µM)	> 200	25 (≈ 57 µM)
COc1c(CC=C(C)C)c(O)cc2c1[C@@H]1Oc3c(ccc(O)c3CC=C(C)C)[C@@H]1CO2	200 (≈ 473 µM)	50 (≈ 118 µM)	> 200	50 (≈ 118 µM)
COc1c2c(cc3oc(=O)c4c5ccc(O)cc5oc4c13)OC(C)(C)CC2 [ISOGLYCYROL]	> 200	200 (≈ 546 µM)	> 200	200 (≈ 546 µM)

More lines, main results first:

MIC (Streptococcus mutans [3]) [µg/mL]	MIC (Porphyromonas gingivalis [4]) [µg/mL]	SMILES	MBC (Streptococcus mutans [1]) [µg/mL]	MBC (Porphyromonas gingivalis [2]) [µg/mL]
> 200	200 (≈ 568 µM)	COc1cc2occ(-c3ccc(O)cc3)c(=O)c2c(O)c1CC=C(C)C [GANCAONIN G]	> 200	200 (≈ 568 µM)
0.05 (≈ 0.15 µM)		CC1(C)S[C@@H]2[C@H](NC(=O)Cc3ccccc3)C(=O)N2[C@H]1C(=O)O [PENICILLIN G]	1.56 (≈ 4.67 µM)	
25 (≈ 59.2 µM)	6.25 (≈ 14.8 µM)	COc1c2c(cc3c1C[C@H](c1ccc(O)c(CC=C(C)C)c1O)CO3)OC(C)(C)C=C2	> 200	6.25 (≈ 14.8 µM)
6.25 (≈ 14.8 µM)	6.25 (≈ 14.8 µM)	COc1c(CC=C(C)C)c(O)cc2c1C[C@H](c1ccc(O)c3c1OC(C)(C)C=C3)CO2	6.25 (≈ 14.8 µM)	6.25 (≈ 14.8 µM)
